ChEMBL document CHEMBL3120107, “Cytotoxic cardiac glycosides and coumarins from Antiaris toxicaria” (2014)
Converted amounts (≈) assume the structure as drawn.

Tests used:
[1] = tested on: SK-MEL-2; assay: Cytotoxicity against human SK-MEL-2 cells assessed as growth inhibition after 72 hrs by SRB assay; format: functional; conditions: for EC50: Homo sapiens, SK-MEL-2, 72 h, read-out: ED50 (the source's name)
In short: (§1)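 Sulforhodamine B assay run by NCI-validated procedure. Cells grown at 37 °C under humidified 5% CO2 in RPMI-1640 with 25 mM HEPES, […] (w/v) sodium bicarbonate, 10% (v/v) FBS and 100 μg/mL kanamycin. Compounds came from DMSO stocks, with final DMSO ≤ 1% (v/v). Continuous exposure for 72 h. ED50 (μg/mL, 50% cell-number reduction) interpolated from dose-response data. Triplicate tests. Doxorubicin served as positive control.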

[2] = Cytotoxicity against human […] cells assessed as growth inhibition after 72 hrs by SRB assay; format: functional; conditions: for EC50: Homo sapiens, HCT9, 72 h, read-out: ED50 (the source's name); in short: as §1
[3] = tested on: CAKI-1; assay: Cytotoxicity against human CAKI-1 cells assessed as growth inhibition after 72 hrs by SRB assay; format: functional; conditions: for EC50: Homo sapiens, CAKI-1, 72 h, read-out: ED50 (the source's name); in short: as §1
[4] = tested on: 1A9; assay: Cytotoxicity against human 1A9 cells assessed as growth inhibition after 72 hrs by SRB assay; format: functional; conditions: for EC50: Homo sapiens, 1A9, 72 h, read-out: ED50 (the source's name); in short: as §1
[5] = tested on: PC-3; assay: Cytotoxicity against human PC3 cells assessed as growth inhibition after 72 hrs by SRB assay; format: functional; conditions: for EC50: Homo sapiens, PC-3, 72 h, read-out: ED50 (the source's name); in short: as §1
[6] = Cytotoxicity against human U87MG cells assessed as growth inhibition after 72 hrs by SRB assay; format: functional, U-87MG ATCC; conditions: for EC50: Homo sapiens, U-87 MG, 72 h, read-out: ED50 (the source's name); in short: as §1
[7] = tested on: MCF7; assay: Cytotoxicity against human MCF7 cells assessed as growth inhibition after 72 hrs by SRB assay; format: functional; conditions: for EC50: Homo sapiens, MCF7, 72 h, read-out: ED50 (the source's name); in short: as §1
[8] = tested on: A549; assay: Cytotoxicity against human A549 cells assessed as growth inhibition after 72 hrs by SRB assay; format: functional; conditions: for EC50: Homo sapiens, A549, 72 h, read-out: ED50 (the source's name); in short: as §1
[9] = Cytotoxicity against human KBVIN cells assessed as growth inhibition after 72 hrs by SRB assay; format: functional; conditions: for EC50: Homo sapiens, KBVIN, 72 h, read-out: ED50 (the source's name); in short: as §1
[10] = tested on: KB; assay: Cytotoxicity against human KB cells assessed as growth inhibition after 72 hrs by SRB assay; format: functional; conditions: for EC50: Homo sapiens, KB, 72 h, read-out: ED50 (the source's name); in short: as §1

Compound	EC50 [1] [µg/mL]	EC50 [2] [µg/mL]	EC50 [3] [µg/mL]	EC50 [4] [µg/mL]	EC50 [5] [µg/mL]	EC50 [6] [µg/mL]	EC50 [7] [µg/mL]	EC50 [8] [µg/mL]	EC50 [9] [µg/mL]	EC50 [10] [µg/mL]	ED50 [1] [µg/mL]	ED50 [2] [µg/mL]	ED50 [3] [µg/mL]	ED50 [4] [µg/mL]	ED50 [5] [µg/mL]	ED50 [6] [µg/mL]	ED50 [7] [µg/mL]	ED50 [8] [µg/mL]	ED50 [9] [µg/mL]	ED50 [10] [µg/mL]
C[C@H]1O[C@@H](O[C@H]2CC[C@]3(C=O)[C@H]4CC[C@]5(C)[C@@H](C6=CC(=O)OC6)CC[C@]5(O)[C@@H]4CC[C@]3(O)C2)[C@H](O)[C@H](O)[C@H]1O[C@@H]1O[C@H](CO)[C@@H](O)[C@H](O)[C@H]1O	0.16 (≈ 0.224 µM)	0.94 (≈ 1.32 µM)	0.51 (≈ 0.716 µM)	0.53 (≈ 0.744 µM)	0.6 (≈ 0.842 µM)	1.9 (≈ 2.67 µM)	0.58 (≈ 0.814 µM)	0.12 (≈ 0.168 µM)	1.7 (≈ 2.39 µM)	1.5 (≈ 2.1 µM)										
C[C@]12CC[C@H]3[C@@H](CC[C@]4(O)C[C@@H](O)CC[C@]34C=O)[C@@]1(O)CC[C@@H]2C1=CC(=O)OC1 [STROPHANTHIDIN]	0.13 (≈ 0.321 µM)	0.51 (≈ 1.26 µM)	0.14 (≈ 0.346 µM)	0.15 (≈ 0.371 µM)	0.17 (≈ 0.42 µM)	0.72 (≈ 1.78 µM)	0.38 (≈ 0.939 µM)	0.11 (≈ 0.272 µM)	0.69 (≈ 1.71 µM)	0.61 (≈ 1.51 µM)										
CO[C@H]1[C@@H](O[C@H]2CC[C@]3(C=O)[C@H]4CC[C@]5(C)[C@@H](C6=CC(=O)OC6)CC[C@]5(O)[C@@H]4CC[C@]3(O)C2)O[C@H](C)[C@@H](O)[C@H]1O (stereo in doubt; 23) [STROPHATHOJAVOSIDE]	0.063 (≈ 0.112 µM)	0.085 (≈ 0.151 µM)	0.014 (≈ 0.0248 µM)	0.013 (≈ 0.023 µM)	0.063 (≈ 0.112 µM)	0.043 (≈ 0.0762 µM)	0.024 (≈ 0.0425 µM)	0.015 (≈ 0.0266 µM)	0.05 (≈ 0.0885 µM)	0.081 (≈ 0.143 µM)										
CC1(C)Oc2ccc3ccc(=O)oc3c2[C@@H](O[C@@H]2O[C@H](CO)[C@@H](O)[C@H](O)[C@H]2O)[C@@H]1O						7.4 (≈ 17.4 µM)	3.1 (≈ 7.3 µM)	1.2 (≈ 2.83 µM)	4.1 (≈ 9.66 µM)	5.8 (≈ 13.7 µM)										
C[C@@H]1O[C@@H](O[C@H]2CC[C@]3(C=O)[C@H]4CC[C@]5(C)[C@@H](C6=CC(=O)OC6)CC[C@]5(O)[C@@H]4CC[C@]3(O)C2)[C@H](O)[C@H](O)[C@H]1O [CONVALLATOXIN]	0.0013 (≈ 0.00236 µM)	0.0014 (≈ 0.00254 µM)	0.0031 (≈ 0.00563 µM)	0.03 (≈ 0.0545 µM)	0.094 (≈ 0.171 µM)	0.014 (≈ 0.0254 µM)	0.0065 (≈ 0.0118 µM)	0.0027 (≈ 0.0049 µM)	0.013 (≈ 0.0236 µM)	0.014 (≈ 0.0254 µM)										
CO[C@H]1[C@@H](O[C@H]2CC[C@]3(C=O)[C@H]4CC[C@]5(C)[C@@H](C6=CC(=O)OC6)CC[C@]5(O)[C@@H]4CC[C@]3(O)C2)O[C@H](C)[C@@H](O)[C@H]1O (stereo in doubt; 21) [STROPHATHOJAVOSIDE]											0.064 (≈ 0.113 µM)	0.067 (≈ 0.119 µM)	0.014 (≈ 0.0248 µM)	0.013 (≈ 0.023 µM)	0.052 (≈ 0.0921 µM)	0.078 (≈ 0.138 µM)	0.042 (≈ 0.0744 µM)	0.016 (≈ 0.0283 µM)	0.051 (≈ 0.0903 µM)	0.066 (≈ 0.117 µM)
C[C@H]1O[C@H](O[C@H]2CC[C@]3(C=O)[C@H]4C[C@@H](O)[C@]5(C)[C@@H](C6=CC(=O)OC6)CC[C@]5(O)[C@@H]4CC[C@]3(O)C2)[C@H](O)[C@H](O)[C@@H]1O [ANTIALLOSIDE]	0.12 (≈ 0.212 µM)	0.11 (≈ 0.194 µM)	0.068 (≈ 0.12 µM)	0.062 (≈ 0.109 µM)	0.085 (≈ 0.15 µM)	0.15 (≈ 0.265 µM)	0.12 (≈ 0.212 µM)	0.046 (≈ 0.0812 µM)	0.075 (≈ 0.132 µM)	0.065 (≈ 0.115 µM)										
C[C@]12CC[C@H]3[C@@H](CC[C@]4(O)C[C@@H](O)CC[C@]34CO)[C@@]1(O)CC[C@@H]2C1=CC(=O)OC1 [STROPHANTHIDOL]	0.57 (≈ 1.4 µM)	6.4 (≈ 15.7 µM)	0.67 (≈ 1.65 µM)	0.66 (≈ 1.62 µM)	0.81 (≈ 1.99 µM)	2.9 (≈ 7.13 µM)	0.69 (≈ 1.7 µM)	0.14 (≈ 0.344 µM)	3 (≈ 7.38 µM)	2.7 (≈ 6.64 µM)										
C[C@H]1O[C@H](O[C@H]2CC[C@]3(C(=O)O)[C@H]4C[C@@H](O)[C@]5(C)[C@@H](C6=CC(=O)OC6)CC[C@]5(O)[C@@H]4CC[C@]3(O)C2)[C@H](O)[C@H](O)[C@H]1O [ANTIAROSIDE H]	1.3 (≈ 2.23 µM)	2.5 (≈ 4.29 µM)	1.5 (≈ 2.57 µM)	1.4 (≈ 2.4 µM)	1.8 (≈ 3.09 µM)	7.3 (≈ 12.5 µM)	3.1 (≈ 5.32 µM)	0.76 (≈ 1.3 µM)	7.1 (≈ 12.2 µM)	5.9 (≈ 10.1 µM)										
C[C@@H]1O[C@H](O[C@H]2CC[C@@]3(C(=O)O)[C@H](CC[C@@H]4[C@@H]3CC[C@]3(C)[C@@H](C5=CC(=O)OC5)CC[C@]43O)C2)[C@H](O)[C@H](O)[C@H]1O [ANTIAROSIDE E]	0.12 (≈ 0.218 µM)	0.35 (≈ 0.636 µM)	0.13 (≈ 0.236 µM)	0.13 (≈ 0.236 µM)	0.16 (≈ 0.291 µM)	0.73 (≈ 1.33 µM)	0.42 (≈ 0.763 µM)	0.07 (≈ 0.127 µM)	0.57 (≈ 1.04 µM)	0.49 (≈ 0.89 µM)										
C[C@]12CC[C@H]3[C@@H](CC[C@@H]4C[C@@H](O)CC[C@@]43CO)[C@@]1(O)CC[C@@H]2C1=CC(=O)OC1	0.7 (≈ 1.79 µM)	0.46 (≈ 1.18 µM)	0.11 (≈ 0.282 µM)	12 (≈ 30.7 µM)	0.15 (≈ 0.384 µM)	0.5 (≈ 1.28 µM)	0.21 (≈ 0.538 µM)	0.05 (≈ 0.128 µM)	0.5 (≈ 1.28 µM)	0.45 (≈ 1.15 µM)										
C[C@@H]1O[C@H](O[C@H]2CC[C@]3(C(=O)O)[C@H]4C[C@@H](O)[C@]5(C)[C@@H](C6=CC(=O)OC6)CC[C@]5(O)[C@@H]4CC[C@]3(O)C2)[C@H](O)[C@H](O)[C@H]1O [ANTIAROSIDE G]							17.5 (≈ 30 µM)	5.3 (≈ 9.1 µM)												
C[C@]12CC[C@H](O)C[C@@]1(O)CC[C@@H]1[C@@H]2CC[C@]2(C)[C@@H]([C@]3(O)COC(=O)C3)CC[C@]12O [ANTIAROTOXININ A]							15 (≈ 36.7 µM)	4.3 (≈ 10.5 µM)												
